Measurements published in ChEMBL document CHEMBL5506039, “Discovery and Optimization of Tambjamines as a Novel Class of Antileishmanial Agents” (J Med Chem, 2024).

Experiments:
Leishmania mexicana [1] = assay: Antileishmanial activity against Leishmania mexicana MNYC/BZ/62/M379 amastigotes expressing red-shifted firefly luciferase from integrated ribosomal (28S) RNA locus infected in mouse J774.A1 cells assessed as parasite survival at 0.1 uM measured after 96 hrs by luminescence based analysis relative to control; format: functional; conditions: MNYC/BZ/62/M379, J774.A1
[2] = Cytotoxicity against mouse J774.A1 cells assessed as cell survival at 0.1 uM measured after 96 hrs by SYBR Green II dye based analysis relative to control; format: toxicity; conditions: read-out: Survival
How it was run: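 Uninfected J774A.1 mouse macrophages were plated at 1 × 10⁴ cells/well in DMEM with 10% heat-inactivated FBS and left 3 h at 37 °C to reattach. Compounds were added from DMSO, and analogues were screened at 0.1 μM. After 96 h at 37 °C in 5% CO₂, medium was removed. SYBR Green II (1:1000 in 1% Triton/PBS) was added for 1 h in the dark at room temperature, and fluorescence was read at Ex 485/Em 535 as a DNA-content measure of viability.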

Leishmania mexicana [3] = assay: Antileishmanial activity against Leishmania mexicana MNYC/BZ/62/M379 amastigotes expressing red-shifted firefly luciferase from integrated ribosomal (28S) RNA locus infected in mouse J774.A1 cells assessed as reduction in parasite survival measured after 96 hrs by luminescence based analysis; format: functional, organism-based; conditions: MNYC/BZ/62/M379, J774.A1, 96 h
How it was run: (§1)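 J774A.1 macrophages infected with stationary-phase luciferase-expressing promastigotes at 10:1 parasites:macrophage, overnight at 37 °C, 5% CO₂. Non-internalized parasites washed off and 1 × 10⁴ cells/well replated in MEM/10% HI-FBS. Compounds in DMSO added as serial 3-fold dilutions (typically 10 μM–1 nM) for 96 h. Luciferase luminescence read; EC50 from log-transformed sigmoidal variable-slope fit. Mean ± SD of ≥2 independent experiments.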

[4] = Cytotoxicity against mouse J774.A1 cells assessed as reduction in cell survival measured after 96 hrs by SYBR Green II dye based analysis; format: toxicity
How it was run: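 Uninfected J774A.1 macrophages, 1 × 10⁴ cells/well in DMEM/10% HI-FBS, reattached 3 h, then exposed to compounds for 96 h. DNA content read after lysis with SYBR Green II (1:1000 in 1% Triton/PBS), 1 h dark at room temperature, fluorescence Ex 485/Em 535.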

[5] = Therapeutic index, ratio of EC50 for mouse J774.A1 cells to EC50 for antileishmanial activity against Leishmania mexicana MNYC/BZ/62/M379 amastigotes expressing red-shifted firefly luciferase from integrated ribosomal (28S) RNA locus infected in mouse J774.A1 cells; format: toxicity, cell-based; conditions: read-out: TI
Leishmania donovani = assay: Antileishmanial activity against Leishmania donovani amastigotes expressing red-shifted firefly luciferase from integrated ribosomal (28S) RNA locus infected in mouse J774.A1 cells assessed as reduction in parasite growth measured after 96 hrs by luminescence based analysis; format: functional, organism-based; conditions: J774.A1, 96 h; how it was run: as §1
HepG2 = assay: Cytotoxicity against human HepG2 cells assessed as inhibition of cell growth incubated for 48 hrs by MTT assay; format: toxicity, cell-based
How it was run: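 HepG2 cells, 2.5 × 10⁴/well in supplemented complete MEM, settled overnight at 37 °C, 5% CO₂. Compounds given as 11 duplicate 1.6-fold dilutions, 10 to 0.15 μg/mL, for 48 h. MTT added for 1 h in the dark at room temperature, formazan dissolved in acidified isopropanol, absorbance read. Triplicate runs; IC50 by sigmoidal variable-slope regression.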

[6] = Therapeutic index, ratio of IC50 for human HepG2 cells to EC50 for antileishmanial activity against Leishmania donovani amastigotes expressing red-shifted firefly luciferase from integrated ribosomal (28S) RNA locus infected in mouse J774.A1 cells; format: toxicity, cell-based; conditions: read-out: TI
How it was run: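 TI computed as HepG2 IC50 divided by L. donovani EC50. HepG2: MTT assay with 48 h exposure to 10–0.15 μg/mL (1.6-fold dilutions), triplicates, sigmoidal variable-slope fit. Amastigotes: J774A.1 macrophages infected with RS-luciferase promastigotes at 10:1, washed after 24 h, then 96 h compound exposure (3-fold dilutions, 10 μM–1 nM) in MEM/10% HI-FBS at 37 °C, 5% CO₂; luciferase readout.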

[7] = Metabolic stability in pre-warmed pooled human liver microsomes assessed as half life at 1 uM measured upto 60 mins by LC-MS analysis; format: ADME, Microsome
How it was run: (§2)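 Compound at 1 μM final with 0.5 mg/mL pooled human or mouse liver microsomes, 1.3 mM NADP and 3.3 mM MgCl₂ in 100 mM potassium phosphate, pH 7.4. Reaction started with 1 U/mL G6PD at 37 °C with shaking.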

[8] = Metabolic stability in pre-warmed pooled mouse liver microsomes assessed as half life at 1 uM measured upto 60 mins by LC-MS analysis; format: ADME, Microsome; how it was run: as §2

In the case of `Cl.FC(F)(F)Oc1ccc(C2=CC(c3ccc[nH]3)=N/C2=C\NC23CC4CC(CC(C4)C2)C3)cc1`, the survival at 0.1 µM (Leishmania mexicana [1]) is reported as 39%, the viability at 96 h, 0.1 µM [2] is reported as 70.6% and the EC50 (Leishmania mexicana [3]) is reported as 90.5 nM. For the same compound, the EC50 at 96 h [4] was 908 nM, the selectivity ratio [5] was 10 and the EC50 (Leishmania donovani) was 398 nM. For the same compound, the IC50 (HepG2) was 85500 nM, the selectivity ratio [6] was 215 and the half-life at 1 µM [7] was > 60 min. For the same compound, the half-life at 1 µM [8] was > 60 min.

In the case of `CCc1c(C)[nH]c(C2=N/C(=C\NC34CC5CC(CC(C5)C3)C4)C(C)=C2C)c1C.Cl`, the survival at 0.1 µM (Leishmania mexicana [1]) is reported as 10.7%, the viability at 96 h, 0.1 µM [2] is reported as 63.5% and the EC50 (Leishmania mexicana [3]) is reported as 54 nM. It also gave an EC50 at 96 h [4] of 675 nM, a selectivity ratio [5] of 12 and an EC50 (Leishmania donovani) of 81.2 nM. The IC50 (HepG2) was 21300 nM, the selectivity ratio [6] was 263 and the half-life at 1 µM [7] was > 60 min. It also gave a half-life at 1 µM [8] of 29 min.

Work on `Cl.Fc1cc(F)cc(OC2=CC(c3ccc[nH]3)=N/C2=C\NC23CC4CC(CC(C4)C2)C3)c1` yielded a survival at 0.1 µM (Leishmania mexicana [1]) of 27.3%, a viability at 96 h, 0.1 µM [2] of 59.3% and an EC50 (Leishmania mexicana [3]) of 79 nM. The EC50 at 96 h [4] was 680 nM, the selectivity ratio [5] was 8.6 and the EC50 (Leishmania donovani) was 184 nM. For the same compound, the IC50 (HepG2) was 59400 nM, the selectivity ratio [6] was 323 and the half-life at 1 µM [7] was > 60 min. For the same compound, the half-life at 1 µM [8] was > 60 min.

With `CC1=C/C(=C\NC23CC4CC(CC(C4)C2)C3)N=C1c1ccc[nH]1.Cl` the survival at 0.1 µM (Leishmania mexicana [1]) was 15.4%, the viability at 96 h, 0.1 µM [2] was 86.9% and the EC50 (Leishmania mexicana [3]) was 48 nM. It also gave an EC50 at 96 h [4] of 1130 nM, a selectivity ratio [5] of 24 and an EC50 (Leishmania donovani) of 100 nM. The selectivity ratio [6] was 300 and the half-life at 1 µM [7] was > 60 min.

`COC1=CC(c2ccc[nH]2)=N/C1=C\N[C@H]1CC[C@H](C(F)(F)F)CC1.Cl` showed a survival at 0.1 µM (Leishmania mexicana [1]) of 9.48%, a viability at 96 h, 0.1 µM [2] of 74.4% and an EC50 (Leishmania mexicana [3]) of 46.7 nM. The EC50 at 96 h [4] was 1100 nM, the selectivity ratio [5] was 24 and the EC50 (Leishmania donovani) was 198 nM. The IC50 (HepG2) was 5120 nM, the selectivity ratio [6] was 26 and the half-life at 1 µM [7] was 13 min.

For `C(/NC1CCCCCC1)=C1/N=C(c2ccc[nH]2)C2=C1CCCC2.Cl`, the survival at 0.1 µM (Leishmania mexicana [1]) was 24.7%, the viability at 96 h, 0.1 µM [2] was 80% and the EC50 (Leishmania mexicana [3]) was 74 nM. It also gave an EC50 at 96 h [4] of 252 nM, a selectivity ratio [5] of 3.4 and an EC50 (Leishmania donovani) of 101 nM. For the same compound, the IC50 (HepG2) was 6200 nM, the selectivity ratio [6] was 61 and the half-life at 1 µM [7] was > 60 min.

In the case of `COC1=CC(c2ccc[nH]2)=N/C1=C\NCC1CCCCCC1.Cl`, the survival at 0.1 µM (Leishmania mexicana [1]) is reported as 5.3%, the viability at 96 h, 0.1 µM [2] is reported as 72.2% and the EC50 (Leishmania mexicana [3]) is reported as 48.5 nM. The EC50 at 96 h [4] was > 1000 nM, the selectivity ratio [5] was > 21 and the EC50 (Leishmania donovani) was 88 nM. The IC50 (HepG2) was 6060 nM, the selectivity ratio [6] was 69 and the half-life at 1 µM [7] was 18.6 min.

Compound `COC1=CC(c2ccc[nH]2)=N/C1=C\Nc1ccc(Oc2ccc(C)cc2)cc1` has a survival at 0.1 µM (Leishmania mexicana [1]) of 26%, a viability at 96 h, 0.1 µM [2] of 69.8% and an EC50 (Leishmania mexicana [3]) of 93 nM. For the same compound, the EC50 at 96 h [4] was 2740 nM, the selectivity ratio [5] was 29 and the EC50 (Leishmania donovani) was 285 nM. For the same compound, the IC50 (HepG2) was 1730 nM, the selectivity ratio [6] was 6 and the half-life at 1 µM [7] was > 60 min. It also gave a half-life at 1 µM [8] of 46.9 min.

`CCCCCCN/C=C1\N=C(c2ccc[nH]2)C=C1OC.Cl` showed a survival at 0.1 µM (Leishmania mexicana [1]) of 11.1%, a viability at 96 h, 0.1 µM [2] of 127% and an EC50 (Leishmania mexicana [3]) of 52.5 nM. The EC50 at 96 h [4] was > 1000 nM, the selectivity ratio [5] was > 19 and the EC50 (Leishmania donovani) was 118 nM. For the same compound, the IC50 (HepG2) was 26700 nM, the selectivity ratio [6] was 226 and the half-life at 1 µM [7] was 17.1 min.

`COC1=CC(c2ccc[nH]2)=N/C1=C\N[C@H]1CC[C@H](C)CC1.Cl` gave a survival at 0.1 µM (Leishmania mexicana [1]) of 12.4%, a viability at 96 h, 0.1 µM [2] of 66.6% and an EC50 (Leishmania mexicana [3]) of 40 nM. It also gave an EC50 at 96 h [4] of 696 nM, a selectivity ratio [5] of 17 and an EC50 (Leishmania donovani) of 122 nM. For the same compound, the IC50 (HepG2) was 3420 nM, the selectivity ratio [6] was 28 and the half-life at 1 µM [7] was 17.3 min.

`CCC1=C/C(=C\NC23CC4CC(CC(C4)C2)C3)N=C1c1ccc[nH]1` showed a survival at 0.1 µM (Leishmania mexicana [1]) of 11.3%, a viability at 96 h, 0.1 µM [2] of 50% and an EC50 (Leishmania mexicana [3]) of 37.5 nM. The EC50 at 96 h [4] was 884 nM, the selectivity ratio [5] was 24 and the EC50 (Leishmania donovani) was 90.5 nM. The selectivity ratio [6] was 168.

With `Cl.Clc1ccc(OC2=CC(c3ccc[nH]3)=N/C2=C\NC23CC4CC(CC(C4)C2)C3)cc1` the survival at 0.1 µM (Leishmania mexicana [1]) was 7.16%, the viability at 96 h, 0.1 µM [2] was 67.1% and the EC50 (Leishmania mexicana [3]) was 38.3 nM. For the same compound, the EC50 at 96 h [4] was 567 nM, the selectivity ratio [5] was 15 and the EC50 (Leishmania donovani) was 181 nM. For the same compound, the IC50 (HepG2) was 14500 nM, the selectivity ratio [6] was 80 and the half-life at 1 µM [7] was > 60 min. The half-life at 1 µM [8] was > 60 min.
